Here are results for 5 molecules from ChEMBL document CHEMBL4342508, “Discovery and Pharmacokinetics of Sulfamides and Guanidines as Potent Human Arginase 1 Inhibitors” (ACS Med Chem Lett, 2020).

Common to all, as to settings: in vivo
Data set [1] can be described thus: Oral bioavailability in Sprague-Dawley rat at 10 mg/kg measured up to 24 hrs by LC-MS/MS analysis. The class given is ADME, organism-based.
The nature of data set [2]: Clearance in Sprague-Dawley rat at 3 mg/kg, iv measured up to 24 hrs by LC-MS/MS analysis. The data set is classed as ADME, organism-based.
Data set [3] can be described thus: Clearance in rat. The class given is ADME.
Data set [4] is described as follows: Oral bioavailability in rat. The class given is ADME, organism-based. In a few lines: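 Male Sprague–Dawley rats were dosed at 3 mg/kg i.v. and 10 mg/kg p.o., and plasma concentrations were followed over time for up to 24 h after dosing. Oral bioavailability comes from the p.o. versus i.v. plasma exposure profiles.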
A short description of data set [5]: Mean residence time in BALB/c mouse at 3 mg/kg, iv measured up to 24 hrs by LC-MS/MS analysis. The class given is ADME, organism-based.
Data set [6] is described as follows: Mean residence time in Sprague-Dawley rat at 3 mg/kg, iv measured up to 24 hrs by LC-MS/MS analysis. The data set is classed as ADME, organism-based. In a few lines: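 Male Sprague–Dawley rats dosed with the hydrochloride salt at 3 mg/kg i.v. or 10 mg/kg p.o.; plasma concentration–time profiles followed over 24 h, with PK parameters derived from them. Oral bioavailability comes from comparing the p.o. and i.v. arms.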

Structures are written as SMILES.

`N[C@@H](CCCCB(O)O)C(=O)O` returned a bioavailability in data set [1] of 89%. Further, the clearance in data set [2] was 2.3 mL/min/kg.

The molecule `C[C@H](N)C(=O)N1C[C@H](CCCB(O)O)[C@](N)(C(=O)O)C1` registered a clearance in data set [3] of 10 mL/min/kg. The bioavailability in data set [4] was determined as 52%.

Turning to `NC(CCCCB(O)O)(CNS(N)(=O)=O)C(=O)O` (configuration not stated), the MRT in data set [5] was determined as 48.6 min.

For `N=C(N)NCC(N)(CCCCB(O)O)C(=O)O` (configuration not stated), the mean residence time (MRT) in data set [5] came to 15.6 min.

Take `N=C(N)NC[C@](N)(CCCCB(O)O)C(=O)O`: the MRT in data set [6] stood at 715 min.

In general, bioavailability refers to dose-corrected exposure relative to a reference, in per cent. A word on the clearance: it is a measure of how efficiently the substance is removed, as volume per time. High values mean efficient removal, low ones inefficient removal. One may read the MRT as a mean duration of stay, worked out from the concentration-time curve.
